Screens: PubChem BioAssay, Johns Hopkins Ion Channel Center
TRPC6 act: mouse TRPC6 channel activators, primary screen, cell-based, HEK293, membrane potential dye | Short transient receptor potential channel 6 (Mus musculus), Q61143 | HEK293-TRPC6 membrane potential dye fluorescence; active compounds read high | B-score at 10 µM | actives 0.13% (n = 310,000);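 active = B-score of the integrated fluorescence ratio above library mean plus 3 SD, and starting fluorescence ratio within library mean plus 5 SD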;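 note: higher score means more depolarization so channel activation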
TRPC4 act: activators of mouse TRPC4 channel, primary screen, Fluo4 calcium, HEK293 TRPC4beta/mu-opioid cells | AID 2237, 2010 | Short transient receptor potential channel 4 (Mus musculus), Q9QUQ5 | actives 0.49% (n = 310,000) | B-score at 10 µM | Fluo4 calcium fluorescence; active compounds read high;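 active = B-score above 5 SD of library B-scores, and initial fluorescence ratio not above library mean plus 5 SD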;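 note: positive B-score marks a calcium rise read as TRPC4 activation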
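Material: TRPC4beta and mu-opioid receptor HEK293 stable cells | Incubation: 45 min room-temperature Fluo4 loading, 110 s read | Detection: Kinetic Fluo4 calcium fluorescence | Measure: Integrated baseline-normalised fluorescence ratio, converted to per-well B score | Benchmarks: Low control buffer alone, high control maximal DAMGO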
TRPC4 PAM: positive allosteric modulators of TRPC4, primary screen, cell-based, mouse TRPC4beta, HEK293 mu-opioid, Fluo-4 calcium; actives 0.42% (n = 310,000); B-score at 10 µM; AID 2227, 2009; Short transient receptor potential channel 4 (Mus musculus), Q9QUQ5; DAMGO EC20, Fluo-4 Ca2+ flux; active compounds read high;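 active = B-score of calcium response area above 5 SD of library B-scores, with initial fluorescence ratio within 5 SD of library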;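 note: B-score of integrated fluorescence ratio over time as area under calcium response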
TRPC6 inh: mouse TRPC6 channel inhibitors, primary screen, cell-based, HEK293, membrane potential dye; ACh-evoked depolarization; active compounds read low; AID 2553, 2010; actives 1.1% (n = 310,000); Short transient receptor potential channel 6 (Mus musculus), Q61143; B-score at 10 µM;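 active = B-score under library mean minus 3 SD, initial fluorescence not abnormally high, positive integrated signal ratio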;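 note: B-score derived from integrated fluorescence ratio over the kinetic read; more negative B-score means stronger inhibition of depolarization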
TRPC4 inh: inhibitors of mouse TRPC4 channel, primary screen, Fluo4 calcium, HEK293 TRPC4beta/mu-opioid cells; actives 0.39% (n = 300,000); DAMGO-evoked Fluo4 calcium flux; active compounds read low; B-score at 10 µM; Short transient receptor potential channel 4 (Mus musculus), Q9QUQ5;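 active = B-score over 3 SD under the library average, no early fluorescence shift, positive overall ratio signal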
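Material: HEK293 cells with stable TRPC4beta plus mu-opioid receptor expression / Probe or stimulus: DAMGO in two steps, submaximal then maximal / Compound: single concentration per test compound / Technique: kinetic Fluo4 fluorescence imaging of calcium influx / Read-out: per-well B score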
TRPC4 sel inh 2: second check of whether TRPC6 inhibitors also affect mouse TRPC4 | inhibition, % at 10 µM | HEK293 TRPC4/MOR, membrane potential dye fluorescence; channel activated by saturating DAMGO dose | AID 2776 | shares compounds with TRPC6 inh | actives 42% (n = 920);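 active = compounds whose fluorescence signal differed from control wells by over 3 SD, either direction, in both duplicate plates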
TRPC4 spec: mouse TRPC4 modulation by TRPC6 hits, confirmation, selectivity assay for TRPC6 inhibitor project, cell-based, HEK293 TRPC4/mu-opioid, membrane potential dye | shares compounds with TRPC6 inh | membrane potential fluorescence | activity change, negative = inhibition, % at 10 µM | actives 61% (n = 920) | AID 2777, 2010;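 active = rise or fall in signal beyond 3 SD of buffer-only wells in both replicate plates, either sign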;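 note: integrated kinetic ratio of fluorescence range over baseline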
HEK293 MPD ctr 2-1: nonspecific membrane potential effects, parental HEK293, confirmation, counter-screen for TRPC6 inhibitor project, cell-based, second counter screen | shares compounds with TRPC6 inh | AID 2779, 2010 | signal change vs control, % at 10 µM | actives 31% (n = 920) | parental HEK293 membrane potential dye fluorescence; maximal acetylcholine challenge after compound addition;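 active = membrane potential signal moving either way by over 3 SD of the maximum-effect control, in both duplicate plates, meaning non-specific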
HEK293 MPD ctr-1: membrane potential modulation in parental HEK293, confirmation, counter-screen for TRPC6 inhibitor project, cell-based; membrane potential signal change, % at 10 µM; shares compounds with TRPC6 inh; parental HEK293 membrane potential dye fluorescence; actives 60% (n = 920);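 active = membrane potential signal shifting up or down by more than 3 SD of buffer-only wells, on both duplicate plates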
HEK293 MPD ctr-2: parental HEK293 membrane potential modulation, confirmation, counter-screen for TRPC6 modulator project, cell-based | shares compounds with TRPC6 inh | membrane potential dye fluorescence | membrane potential signal change, % at 10 µM | actives 51% (n = 2,400);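 active = membrane potential signal moves up or down beyond 5 SD from buffer-only wells, on both duplicate plates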
HEK293 MPD ctr 2-2: second check of TRPC6 modulator effects in parental HEK293 cells. shares compounds with TRPC6 inh. membrane potential dye fluorescence; after compound, maximal acetylcholine stimulation. inhibition, % at 10 µM. actives 14% (n = 2,400). AID 488926;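 active = membrane potential signal drops by more than 5 SD from the mean control signal, in both duplicate plates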;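 note: plate controls were acetylcholine ECmax control wells for no effect and buffer only wells for full effect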
TRPC4 ctr mod: TRPC4 modulation by TRPC6 hit compounds, confirmation, selectivity assay for TRPC6 modulator project, cell-based, HEK293 TRPC4/mu-opioid, membrane potential dye, mouse. shares compounds with TRPC6 inh. membrane potential fluorescence. percent change from control (negative = decrease, positive = increase), % at 10 µM. actives 69% (n = 2,400);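 active = membrane potential signal moved up or down beyond 5 SD of buffer control wells, in both duplicate plates, actives on both sides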;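 note: plate controls were assay buffer wells for no effect and DAMGO maximal-effect wells for full effect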
TRPC4 ctr inh 2: second selectivity test of TRPC6 modulators against mouse TRPC4 | inhibition, % at 10 µM | shares compounds with TRPC6 inh | actives 55% (n = 2,400) | AID 488928 | HEK293 TRPC4/mu-opioid, membrane potential dye fluorescence; stimulated with maximal-effect DAMGO;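 active = drop in membrane potential signal beyond 5 SD of the control wells in both duplicate plates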;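 note: TRPC4 counter screen for TRPC6 hits run under conditions tuned for TRPC6 not TRPC4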
TRPC6 block conf: mouse TRPC6 channel inhibitors, confirmation, HEK293 cells, membrane potential dye, duplicate; shares compounds with TRPC6 inh; inhibition, % at 10 µM; actives 43% (n = 3,300); ACh-evoked depolarization;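 active = fluorescence ratio falls more than 5 SD below the full-stimulation control mean, in both duplicate runs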;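 note: integrated fluorescence ratio of peak minus minimum over baseline after agonist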
TRPC6 act conf: mouse TRPC6 channel activators, confirmation, HEK293 cells, membrane potential dye, duplicate; shares compounds with TRPC6 inh; HEK293-TRPC6 membrane potential dye fluorescence, FDSS; activation, % at 10 µM; actives 11% (n = 2,800); AID 488961, 2010;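 active = ratio signal rise beyond 5 SD above unstimulated control wells' mean, seen in both duplicate runs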;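 note: plate controls were buffer EC0 wells for no effect and acetylcholine ECmax response for full effect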
An asterisk follows results filed as active; i = inactive; nt = no result given. Most compounds without a hit are left out; they make up all but 2.3% or so of the library.

SMILES	TRPC6 act	TRPC4 act	TRPC4 PAM	TRPC6 inh	TRPC4 inh	HEK293 MPD ctr-2	HEK293 MPD ctr 2-2	TRPC4 ctr mod	TRPC4 ctr inh 2	TRPC6 block conf	TRPC6 act conf	others
CSc1ccccc1NC(=O)c1ccccc1N(Cc1ccccc1)S(C)(=O)=O	i	i	i	-5.2*	i	142%*	i	30%*	i	i	nt
Cc1noc(NS(=O)(=O)c2ccc(NC(=O)COc3ccc(Cl)cc3Cl)cc2)c1C	i	i	i	-5.8*	i	i	i	i	i	i	i
CN1CCN(C(=O)Nc2ccccc2)CC1	i	i	i	i	i	nt	nt	nt	nt	nt	nt
CCN(CC)CCCNc1nc2cc(OC)c(OC)cc2c2nc(-c3ccccc3)nn12	i	i	i	i	i	nt	nt	nt	nt	nt	nt
N=c1oc2ccccc2cc1C(=O)NC1CCCCCC1	i	i	i	i	i	nt	nt	nt	nt	nt	nt
C=C(C)C(=O)Nc1cccc(C2=NOC3(C2)C[C@@H](C(N)=O)N(C(=O)CC(c2ccccc2)c2ccccc2)C3)c1 (some centres undefined)	i	i	i	i	i	nt	nt	nt	nt	nt	nt
CC1CCCN(C(=O)COc2ccc(-c3ccccc3)cc2)C1 (centres undefined)	i	i	i	-6*	i	i	i	10%*	i	i	nt
O=C(COc1ccccc1)Nc1cc(NC(=O)COc2ccccc2)cc(C(=O)O)c1	i	i	i	i	i	nt	nt	nt	nt	nt	nt
C/C=C/C=C/C(=O)N1CC[C@]23c4ccccc4N[C@H]4N(C)c5cccc6c5[C@]42CCN([C@H]6C2OC2(C)C)[C@H]13 (some centres undefined)	i	i	i	-6.5*	i	i	i	i	30%*	66%*	nt
